Measurements as given in ChEMBL document CHEMBL1137692, “Synthesis and antimicrobial activity of new 1-alkyl/cyclohexyl-3,3-diaryl-1'-methylspiro[azetidine-2,3'-indoline]-2',4-diones” (2009).
In brackets after ≈: the same amount, converted by molar mass. Activity calls are given as the source filed them. The rule behind the calls is not given here.

Legend:
[1] = system: Bacillus subtilis; assay: Antibacterial activity against Bacillus subtilis at 100 ug/mL by bioautographic agar overlay method; assay type: functional, organism-based
[2] = system: Saccharomyces cerevisiae; assay: Antifungal activity against Saccharomyces cerevisiae by bioautographic agar overlay method; assay type: functional
How it was run: (§1)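 Nutrient agar inoculated with the pure microbial culture was poured over the plates, which were incubated appropriately. Bacterial or fungal growth inhibition was scored by bioautography.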

[3] = system: Candida albicans; assay: Antifungal activity against Candida albicans at 100 ug/mL by bioautographic agar overlay method; assay type: functional, organism-based
[4] = system: Staphylococcus aureus; assay: Antibacterial activity against Staphylococcus aureus at 100 ug/mL by bioautographic agar overlay method; assay type: functional, organism-based
[5] = system: Escherichia coli; assay: Antibacterial activity against Escherichia coli by bioautographic agar overlay method; assay type: functional; how it was run: as §1
[6] = system: Candida albicans; assay: Antifungal activity against Candida albicans by bioautographic agar overlay method
[7] = system: Pseudomonas aeruginosa; assay: Antibacterial activity against Pseudomonas aeruginosa by bioautographic agar overlay method; assay type: functional; how it was run: as §1
[8] = system: Staphylococcus aureus; assay: Antibacterial activity against Staphylococcus aureus by bioautographic agar overlay method; assay type: functional; how it was run: as §1
[9] = system: Bacillus subtilis; assay: Antibacterial activity against Bacillus subtilis by bioautographic agar overlay method; assay type: functional; how it was run: as §1

SMILES	Activity [1]	MIC [2] [µg/mL]	Activity [3]	Activity [4]	MIC [5] [µg/mL]	MIC [6] [µg/mL]	MIC [7] [µg/mL]	MIC [8] [µg/mL]	MIC [9] [µg/mL]
CC(C)N1C(=O)C(c2ccccc2)(c2ccccc2)C12C(=O)N(C)c1ccccc12 (stereo unspecified)	inactive	50 (≈ 126 µM)	inactive	inactive	–	–	–	–	–
COc1ccc(C2(c3ccc(OC)cc3)C(=O)N(C(c3ccccc3)c3ccccc3)C23C(=O)N(C)c2ccccc23)cc1 (stereo unspecified)	inactive	50 (≈ 86.1 µM)	inactive	inactive	50 (≈ 86.1 µM)	–	–	–	–
Cc1ccc(C2(c3ccc(C)cc3)C(=O)N(C(C)c3ccccc3)C23C(=O)N(C)c2ccccc23)cc1 (stereo unspecified)	inactive	–	inactive	inactive	–	–	–	–	–
Cc1ccc(C2(c3ccc(C)cc3)C(=O)N(C(c3ccccc3)c3ccccc3)C23C(=O)N(C)c2ccccc23)cc1 (stereo unspecified)	inactive	100 (≈ 182 µM)	inactive	inactive	–	–	–	–	–
Clc1ccc(COC(Cn2ccnc2)c2ccc(Cl)cc2Cl)c(Cl)c1 (stereo unspecified) [MICONAZOLE]	–	0.1 (≈ 0.24 µM)	–	–	–	0.1 (≈ 0.24 µM)	–	–	–
Cc1ccc(C2(c3ccc(C)cc3)C(=O)N(C(C)C)C23C(=O)N(C)c2ccccc23)cc1 (stereo unspecified)	inactive	50 (≈ 118 µM)	inactive	inactive	10 (≈ 23.6 µM)	–	50 (≈ 118 µM)	–	–
CC(c1ccccc1)N1C(=O)C(c2ccccc2)(c2ccccc2)C12C(=O)N(C)c1ccccc12 (stereo unspecified)	inactive	–	inactive	inactive	–	–	–	–	–
O=C(N[C@H](CO)[C@H](O)c1ccc([N+](=O)[O-])cc1)C(Cl)Cl [CHLORAMPHENICOL]	–	–	–	–	0.1 (≈ 0.309 µM)	–	–	0.1 (≈ 0.309 µM)	0.1 (≈ 0.309 µM)
COc1ccc(C2(c3ccc(OC)cc3)C(=O)N(C(C)C)C23C(=O)N(C)c2ccccc23)cc1 (stereo unspecified)	inactive	50 (≈ 110 µM)	inactive	inactive	–	–	–	–	–
Cc1ccc(C2(c3ccc(C)cc3)C(=O)N(C3CCCCC3)C23C(=O)N(C)c2ccccc23)cc1 (stereo unspecified)	inactive	–	inactive	inactive	100 (≈ 215 µM)	–	–	–	–
CN1C(=O)C2(c3ccccc31)N(C(c1ccccc1)c1ccccc1)C(=O)C2(c1ccccc1)c1ccccc1 (stereo unspecified)	inactive	10 (≈ 19.2 µM)	inactive	inactive	–	–	–	–	–
CN1C(=O)C2(c3ccccc31)N(C1CCCCC1)C(=O)C2(c1ccccc1)c1ccccc1 (stereo unspecified)	inactive	–	inactive	inactive	100 (≈ 229 µM)	–	–	–	–
